ChEMBL document CHEMBL1136747, “Influence of the 5-HT6 receptor on acetylcholine release in the cortex: pharmacological characterization of 4-(2-bromo-6-pyrrolidin-1-ylpyridine-4-sulfonyl)phenylamine, a potent and selective 5-HT6 receptor antagonist” (J Med Chem, 2003)

What was measured:
[1] = target: T1, 5-hydroxytryptamine receptor 6 (Homo sapiens, UniProt P50406); assay: Antagonism assessed in a functional cAMP binding assay using 5-CT to stimulate human 5-hydroxytryptamine 6 receptor expressed in HEK 293 cells; format: cell-based, HEK293; details: read-out: pA2 (converted)
Outline: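 Human 5-HT6 receptor stably expressed in HEK-293 cells; adenylate cyclase (cAMP) activity stimulated with 5-CT. 5-CT concentration–response curves were run with increasing antagonist concentrations, and the shift was analysed by Schild analysis, n = 3.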

[2] = Partition coefficient (logD7.4); format: physicochemical; details: octanol/water, pH 7.4
[3] = target: 5-hydroxytryptamine receptor 7 (Homo sapiens, UniProt P34969); assay: Binding constant towards serotonin receptor subtype 5-hydroxytryptamine 7 receptor expressed in CHO cells using [3H]LSD as radioligand; format: cell-based
[4] = Dissociation constant was determined
[5] = target: T2, 5-hydroxytryptamine receptor 2C (Homo sapiens, UniProt P28335); assay: Binding constant towards serotonin receptor subtype 5-hydroxytryptamine 2C receptor expressed in 3T3 cells using [3H]5-HT as radioligand; format: cell-based, NIH3T3
T2 sequence (P28335 whole entry): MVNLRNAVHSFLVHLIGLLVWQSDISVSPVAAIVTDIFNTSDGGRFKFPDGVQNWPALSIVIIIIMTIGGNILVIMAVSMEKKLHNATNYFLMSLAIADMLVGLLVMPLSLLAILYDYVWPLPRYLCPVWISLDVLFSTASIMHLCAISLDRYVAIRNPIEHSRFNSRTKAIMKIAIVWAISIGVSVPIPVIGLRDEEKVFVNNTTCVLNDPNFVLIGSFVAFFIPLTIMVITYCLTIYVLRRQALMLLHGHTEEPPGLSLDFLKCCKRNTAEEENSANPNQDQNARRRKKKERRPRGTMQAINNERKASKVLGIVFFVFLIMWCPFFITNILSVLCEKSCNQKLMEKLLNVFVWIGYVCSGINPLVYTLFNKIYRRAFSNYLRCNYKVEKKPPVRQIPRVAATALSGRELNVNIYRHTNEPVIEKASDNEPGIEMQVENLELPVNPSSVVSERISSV

[6] = target: 5-hydroxytryptamine receptor 1D (Homo sapiens, UniProt P28221); assay: Binding constant towards serotonin receptor subtype 5-hydroxytryptamine 1D receptor expressed in HEK 293 cells using [3H]LSD as radioligand; format: cell-based, HEK293
[7] = Half-life period after oral administration in rat; format: ADME, organism-based; details: in vivo
Outline: (§1)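 Rats were dosed at 10 mg/kg in PEG/PG/WIP 40/40/20, either by oral gavage or intravenously with the same dose and formulation. Plasma concentrations were followed over 8 h. PK parameters were derived as plasma clearance, apparent terminal half-life, bioavailability and steady-state volume of distribution, reported as average ± SEM.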

[8] = Half-life period after intravenous administration in rat; format: ADME, organism-based; details: in vivo; outline: as §1
[9] = target: T1, 5-hydroxytryptamine receptor 6; assay: Binding constant towards serotonin receptor subtype 5-hydroxytryptamine 6 receptor expressed in HeLa cells using [3H]LSD as radioligand; format: cell-based
Outline: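 Radioligand binding to human recombinant 5-HT6 receptor expressed in HeLa cells with [3H]-LSD. Values are the mean ± SEM of three independent determinations, each run in triplicate.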

[10] = Bioavailability after oral administration in rat expressed as percentage; format: ADME, organism-based; details: in vivo; outline: as §1
Rattus norvegicus = assay: Ratio of brain/plasma concentration after oral administration in rat expressed as percentage; format: ADME, organism-based
Outline: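 Rats dosed at 10 mg/kg by oral gavage in PEG/PG/WIP 40/40/20. Brain and plasma concentrations were measured, and the brain/plasma ratio is given as a percentage (average ± SEM).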

[11] = In vivo plasma clearance after intravenous administration in rat; format: ADME, organism-based; details: read-out: Clp; outline: as §1
[12] = target: 5-hydroxytryptamine receptor 2A (Homo sapiens, UniProt P28223); assay: Binding constant towards serotonin receptor subtype 5-hydroxytryptamine 2A receptor expressed in 3T3 cells using [3H]-DOB as radioligand
[13] = Volume of distribution at steady state after intravenous administration in rat; format: ADME, organism-based; details: in vivo, read-out: Vss; outline: as §1

5-hydroxytryptamine receptor 1D, sequence (P28221 whole entry): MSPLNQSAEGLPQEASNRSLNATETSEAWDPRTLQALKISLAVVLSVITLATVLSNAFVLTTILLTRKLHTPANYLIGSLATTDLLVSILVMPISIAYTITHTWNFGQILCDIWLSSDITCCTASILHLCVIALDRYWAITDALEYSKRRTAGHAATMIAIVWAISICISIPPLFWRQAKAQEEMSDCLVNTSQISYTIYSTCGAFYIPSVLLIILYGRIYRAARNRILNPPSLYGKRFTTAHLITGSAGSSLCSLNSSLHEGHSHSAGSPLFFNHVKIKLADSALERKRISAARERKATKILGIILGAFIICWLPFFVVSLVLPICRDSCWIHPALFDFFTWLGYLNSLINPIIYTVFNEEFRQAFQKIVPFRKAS
5-hydroxytryptamine receptor 7, sequence (P34969 whole entry): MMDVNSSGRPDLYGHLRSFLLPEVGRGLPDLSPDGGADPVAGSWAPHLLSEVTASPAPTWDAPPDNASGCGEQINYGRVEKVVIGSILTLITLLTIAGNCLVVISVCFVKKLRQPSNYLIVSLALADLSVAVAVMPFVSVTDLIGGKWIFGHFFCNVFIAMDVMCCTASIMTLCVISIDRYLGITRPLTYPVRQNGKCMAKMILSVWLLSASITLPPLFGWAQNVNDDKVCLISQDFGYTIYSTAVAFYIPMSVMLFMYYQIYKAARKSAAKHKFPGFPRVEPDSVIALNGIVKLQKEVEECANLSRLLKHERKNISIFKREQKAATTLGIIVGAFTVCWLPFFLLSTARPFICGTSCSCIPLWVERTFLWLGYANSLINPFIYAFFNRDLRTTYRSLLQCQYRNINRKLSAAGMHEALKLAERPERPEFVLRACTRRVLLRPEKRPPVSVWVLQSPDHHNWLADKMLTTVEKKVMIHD
T1 sequence (P50406 whole entry): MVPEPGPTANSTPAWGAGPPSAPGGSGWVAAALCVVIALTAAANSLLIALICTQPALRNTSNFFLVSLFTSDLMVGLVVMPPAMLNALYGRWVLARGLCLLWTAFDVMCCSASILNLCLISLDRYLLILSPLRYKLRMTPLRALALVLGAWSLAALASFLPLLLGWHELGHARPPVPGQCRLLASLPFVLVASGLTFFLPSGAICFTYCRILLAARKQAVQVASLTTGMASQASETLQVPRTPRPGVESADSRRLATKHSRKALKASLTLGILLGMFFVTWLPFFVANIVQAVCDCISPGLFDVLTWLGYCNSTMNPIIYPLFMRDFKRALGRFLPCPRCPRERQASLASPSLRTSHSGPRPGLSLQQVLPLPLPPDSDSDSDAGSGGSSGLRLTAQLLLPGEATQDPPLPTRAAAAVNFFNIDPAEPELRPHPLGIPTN
5-hydroxytryptamine receptor 2A, sequence (P28223 whole entry): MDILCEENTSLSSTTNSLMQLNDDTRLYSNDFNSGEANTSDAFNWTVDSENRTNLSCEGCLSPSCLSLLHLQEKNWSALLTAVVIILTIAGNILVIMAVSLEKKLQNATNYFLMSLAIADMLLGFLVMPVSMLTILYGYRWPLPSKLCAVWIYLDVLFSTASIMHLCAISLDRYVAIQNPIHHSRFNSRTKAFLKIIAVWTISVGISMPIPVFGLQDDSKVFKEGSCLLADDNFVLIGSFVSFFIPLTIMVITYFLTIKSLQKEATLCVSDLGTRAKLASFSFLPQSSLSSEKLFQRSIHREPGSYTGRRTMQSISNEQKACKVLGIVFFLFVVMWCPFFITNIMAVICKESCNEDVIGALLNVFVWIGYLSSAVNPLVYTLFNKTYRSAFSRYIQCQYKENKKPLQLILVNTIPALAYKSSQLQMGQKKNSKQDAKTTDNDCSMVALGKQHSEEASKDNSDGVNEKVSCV

Ki [3]	Ki [5]	Ki [6]	Ki [9]	Ki [12]	Structure (SMILES)	other results
> 10000 nM	> 10000 nM	> 10000 nM	2.29 nM	–	CNc1cc(S(=O)(=O)c2ccc(N)cc2)cc(Br)n1	–
–	–	–	53.7 nM	–	Nc1ccc(S(=O)(=O)c2cc(Br)nc(Br)c2)cc1	–
> 10000 nM	> 10000 nM	> 10000 nM	55 nM	> 10000 nM	CNc1cc(NS(=O)(=O)c2ccc(N)cc2)nc(NC)n1	–

Second part, the compound before the results:

Structure (SMILES)	Ki [3]	Ki [5]	Ki [6]	Ki [9]	Ki [12]	other results
Nc1ccc(S(=O)(=O)c2cc(Br)nc(N3CCCC3)c2)cc1	> 100000 nM	> 10000 nM	> 100000 nM	1 nM	1450 nM	Kb [1]: 3.16 nM; logD [2]: 3.3; pKa [4]: < 2; half-life [7]: 3 h; half-life [8]: 3.7 h; bioavailability [10]: 46%; Ratio (Rattus norvegicus): 24%; clearance [11]: 20 mL/min/kg; Vd [13]: 1.4 L/kg
CNc1cc(S(=O)(=O)Nc2ccc(N)cc2)cc(Br)n1	–	–	–	42.7 nM	–	–
Nc1ccc(S(=O)(=O)c2cc(Br)nc(N3CCNCC3)c2)cc1	> 10000 nM	20.4 nM	1120 nM	0.115 nM	–	–
